IDH1 R132H inh = inhibitors of human IDH1 R132H. O75874. AID 624101. IDH1 R132H reductase, diaphorase/resazurin fluorescence, 60 min. inhibition, % at 10 µM. 70,000 compounds, 0.18% hits; in the data active = inhibition above about 34%; inconclusive = no clear call, values can overlap the other calls; inactive = below about 11%
Target sequence (O75874 whole entry R132H): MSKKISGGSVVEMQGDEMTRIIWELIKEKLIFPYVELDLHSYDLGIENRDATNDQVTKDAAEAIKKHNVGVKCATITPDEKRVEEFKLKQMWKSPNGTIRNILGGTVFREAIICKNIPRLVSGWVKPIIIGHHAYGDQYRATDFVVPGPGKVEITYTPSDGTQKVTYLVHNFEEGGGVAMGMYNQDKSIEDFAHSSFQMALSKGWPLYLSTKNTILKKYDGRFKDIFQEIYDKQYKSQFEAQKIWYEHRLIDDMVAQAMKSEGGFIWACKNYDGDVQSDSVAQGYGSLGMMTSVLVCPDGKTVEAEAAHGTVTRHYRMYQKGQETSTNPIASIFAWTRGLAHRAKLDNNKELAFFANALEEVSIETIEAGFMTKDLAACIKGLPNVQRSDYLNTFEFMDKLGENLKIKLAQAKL
GASC1 inh = blocks human GASC-1 (KDM4C) demethylase activity | Q9H3R0 | GST-KDM4C 2-372, H3K9me3 peptide, LANCE TR-FRET | inhibition, % at 12.5 µM | 96,000 compounds, 0.15% hits;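 active = mean replicate inhibition above about 25%, with at least 55% of replicates also reaching it, limit read from the data, passing the limit was not always enough; inconclusive = only one of those two conditions met; inactive = neither condition met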
Target sequence (Q9H3R0 2-372 limits assumed): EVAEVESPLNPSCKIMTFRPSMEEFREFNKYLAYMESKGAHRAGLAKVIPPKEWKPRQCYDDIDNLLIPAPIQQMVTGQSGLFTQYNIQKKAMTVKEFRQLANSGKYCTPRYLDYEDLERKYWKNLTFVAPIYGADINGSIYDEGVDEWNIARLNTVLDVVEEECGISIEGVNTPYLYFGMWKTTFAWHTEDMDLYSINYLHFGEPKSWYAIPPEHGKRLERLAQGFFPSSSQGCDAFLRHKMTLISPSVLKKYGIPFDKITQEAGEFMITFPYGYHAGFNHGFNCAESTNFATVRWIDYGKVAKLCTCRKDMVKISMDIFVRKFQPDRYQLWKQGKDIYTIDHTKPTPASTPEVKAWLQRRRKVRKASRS
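Compound: one test concentration per compound; Material: GST-GASC-1 enzyme fragment 2-372; Amount: GASC-1 enzyme at 10 nM final in reaction; Also added: H3K9me3 peptide substrate, Fe(II), 2-oxoglutarate; Technique: LANCE TR-FRET; Times: 30 min demethylation and 1 h detection at room temperature.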
T cruzi growth-1 = blocks T. cruzi growth in NIH3T3 culture; T. cruzi beta-gal in NIH3T3, GalScreen luminescence, 90 h; inhibition, % at 8.34 µM; 77,000 compounds, 5.9% hits; AID 624255;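 active = mean inhibition above about 93%, with at least 55% of replicates each passing it, limit read from the data, passing the limit was not always enough; inconclusive = only one of those two conditions holds; inactive = neither condition holds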
T cruzi growth-2 = blocks T. cruzi growth in NIH3T3 host cells; shares compounds with T cruzi growth-1; T. cruzi beta-gal in NIH3T3, GalScreen luminescence, 90 h; inhibition, % at 8.35 µM; 5,600 compounds, 72% hits;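 active = mean replicate inhibition above about 95% and at least 55% of replicates individually reaching it, limit read from the data; inconclusive = only one of the two criteria is met; inactive = neither criterion is met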
T cruzi growth-3 = inhibitors of T. cruzi proliferation | shares compounds with T cruzi growth-1 | T. cruzi beta-gal in NIH3T3, GalScreen luminescence, 90 h | inhibition, % at 2.09 µM | 5,600 compounds, 21% hits | AID 651740;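 active = mean inhibition above about 95%, with at least 55% of replicates also reaching it, limit read from the data; inconclusive = meets just one of the two conditions; inactive = meets neither condition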
NIH3T3 tox = cytotoxicity in mouse NIH/3T3 fibroblasts | NIH/3T3 viability, CellTiter-Glo ATP luminescence, 90 h | cytotoxicity (signal decrease), % at 8.35 µM | shares compounds with T cruzi growth-1 | 5,600 compounds, 14% hits | AID 651742;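 active = mean signal decrease across replicates above about 35% based on untreated-well scatter, with enough replicates individually passing, limit read from the data; inconclusive = no rule stated though some were filed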
3T3 cytotox 2 = cytotoxicity in mouse NIH/3T3 fibroblasts; 5,600 compounds, 56% hits; NIH/3T3 viability, CellTiter-Glo ATP luminescence, 90 h; inhibition, % at 24.9 µM; shares compounds with T cruzi growth-1;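 active = mean loss of cell viability signal at or above a set limit, and enough replicates individually reaching it; inconclusive = meets only the mean limit or only the replicate share; inactive = meets neither condition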
Of the large screens only hits and unclear results are named; the others gave an inactive call (follow-up assays come after a bar, where shown). The entries come from a sample that favours hits as a whole.

CCCC#Cc1ccc([C@H]2[C@@H](CO)N3C(=O)CN(C(=O)CN4CCOCC4)C[C@H]23)cc1	none (no result: IDH1 R132H inh, T cruzi growth-1)
O=C(C[C@H]1C[C@H]2c3cc(NS(=O)(=O)c4ccc(F)cc4)ccc3O[C@H]2[C@@H](CO)O1)NC1CCCCC1	none
O=C(N[C@H]1CC[C@@H](CCn2cc(-c3ccccc3F)nn2)O[C@H]1CO)c1ccc2c(c1)OCO2	T cruzi growth-1 112 | T cruzi growth-2 inactive | T cruzi growth-3 inactive | NIH3T3 tox inactive | 3T3 cytotox 2 inactive
Cn1cnc(S(=O)(=O)N2CCCCN3[C@H](C2)[C@@H](c2ccc(C#CC4CCCC4)cc2)[C@@H]3CO)c1	none (no result: IDH1 R132H inh)
CNC(=O)C[C@@H]1CC[C@H]2[C@H](COc3ccc(NC(=O)c4cnccn4)cc3C(=O)N2C)O1	none (no result: IDH1 R132H inh)
C[C@@H]1CN([C@@H](C)CO)S(=O)(=O)c2ccc(C#Cc3ccncc3)cc2O[C@@H]1CN(C)C(=O)Nc1ccc2c(c1)OCO2	none
Cn1cnc(S(=O)(=O)N2CCCCN3[C@H](CO)[C@H](c4ccc(C#CC5CCCC5)cc4)[C@H]3C2)c1	T cruzi growth-1 111 (no result: IDH1 R132H inh) | T cruzi growth-2 95 | T cruzi growth-3 inactive | NIH3T3 tox inactive | 3T3 cytotox 2 105
CN(C)CCCNC(=O)C[C@H]1CC[C@@H]2[C@@H](COc3ccc(NC(=O)c4ccc5c(c4)OCO5)cc3C(=O)N2C)O1	none (no result: IDH1 R132H inh)
C[C@H](CO)N1C[C@H](C)[C@H](CN(C)C(=O)c2ccc(F)cc2)Oc2ncc(-c3ccncc3)cc2C1=O	none
COc1ccc(-c2cc(=O)[nH]c(SCC(=O)Nc3ccc(Br)cc3)n2)cc1	none (no result: GASC1 inh, T cruzi growth-1)
COc1cccc(S(=O)(=O)N2CCCCN3[C@H](C2)[C@@H](c2ccc(C#CC(C)C)cc2)[C@@H]3CO)c1	none (no result: IDH1 R132H inh)
COc1ccc(S(=O)(=O)Nc2ccc3c(c2)C(=O)N([C@H](C)CO)C[C@@H](C)[C@H](CN(C)C(=O)Nc2ccc(C(F)(F)F)cc2)OCCCC[C@H](C)O3)cc1	none (no result: IDH1 R132H inh)
CO[C@H]1CN(C)C(=O)c2cc(NC(=O)c3cccc(F)c3)ccc2OC[C@H](C)NC[C@H]1C	none
Cc1ccccc1S(=O)(=O)N1CC[C@H]2[C@H](CO)Nc3ccc(-c4ccccc4F)cc3[C@H]21	T cruzi growth-1 109 (no result: IDH1 R132H inh) | T cruzi growth-2 99 | T cruzi growth-3 inactive | NIH3T3 tox 43 | 3T3 cytotox 2 103
C[C@H]1CN([C@@H](C)CO)C(=O)c2c(c3ccccc3n2C)-c2ccccc2CO[C@@H]1CN(C)S(=O)(=O)c1ccccc1C#N	none (no result: IDH1 R132H inh, GASC1 inh)
CC(C)CC#Cc1ccc2c(c1)O[C@@H](CN(C)C(=O)Nc1ccccc1)[C@H](C)CN([C@@H](C)CO)S2(=O)=O	T cruzi growth-1 121 | T cruzi growth-2 107 | T cruzi growth-3 inactive | NIH3T3 tox inactive | 3T3 cytotox 2 78
C[C@@H]1CN([C@H](C)CO)C(=O)Cc2cc(NS(C)(=O)=O)ccc2O[C@H]1CN(C)S(=O)(=O)c1cccs1	none
CO[C@H]1CN(C)C(=O)c2cc(NS(=O)(=O)c3cn(C)cn3)ccc2OC[C@H](C)N(CC2CC2)C[C@@H]1C	none
C[C@@H]1CCCCO[C@@H](CN(C)C(=O)Nc2ccc(C(F)(F)F)cc2)[C@@H](C)CN([C@H](C)CO)C(=O)c2cc(NC(=O)C3CCCCC3)ccc2O1	T cruzi growth-1 101.4 | T cruzi growth-2 106.8 | T cruzi growth-3 inactive | NIH3T3 tox inactive | 3T3 cytotox 2 inactive
COc1c(O)ccc(C(c2cn(C)c3ccccc23)c2cn(C)c3ccccc23)c1[N+](=O)[O-]	none (no result: GASC1 inh, T cruzi growth-1)
C[C@@H]1CCCCO[C@H](CN(C)C(=O)Nc2ccc3c(c2)OCO3)[C@@H](C)CN([C@H](C)CO)C(=O)c2cc(NC(=O)Cc3ccccc3)ccc2O1	none (no result: IDH1 R132H inh)
C[C@@H]1CN([C@@H](C)CO)C(=O)c2cc(NS(=O)(=O)c3ccccc3)ccc2O[C@@H]1CN(C)Cc1ccc(C(F)(F)F)cc1	none
C[C@@H]1CCCCO[C@@H](CN(C)S(=O)(=O)c2ccc(Cl)cc2)[C@@H](C)CN([C@@H](C)CO)C(=O)c2cc(NC(=O)Cc3ccccc3)ccc2O1	none
C[C@H]1CCCCO[C@H](CN(C)C(=O)Nc2ccc(F)cc2)[C@@H](C)CN([C@@H](C)CO)C(=O)c2cc(NS(=O)(=O)c3ccc(F)cc3)ccc2O1	none (no result: IDH1 R132H inh)
O=C(CSc1nnnn1-c1ccccc1)Nc1cccc(Br)c1	none (no result: GASC1 inh, T cruzi growth-1)
Cc1ccc(S(=O)(=O)N2C[C@H](O)COC[C@@H]3O[C@@H](CC(=O)N[C@@H]4CCN(Cc5ccccc5)C4)CC[C@H]32)cc1	none (no result: IDH1 R132H inh)
COC(=O)CSc1nc2sc3c(c2c(=O)n1Cc1ccccc1)CCCC3	none (no result: GASC1 inh, T cruzi growth-1)
C[C@@H]1CCCCO[C@@H](CN(C)Cc2ccc3c(c2)OCO3)[C@@H](C)CN([C@H](C)CO)C(=O)c2cc(NC(=O)CCCCCC(=O)Nc3ccccc3N)ccc2O1	none (no result: T cruzi growth-1)
N#Cc1cccc(-c2ccc([C@H]3[C@H]4CN(C(=O)Nc5ccccc5)CCCCN4[C@H]3CO)cc2)c1	none (no result: IDH1 R132H inh)
O=S(=O)(Cc1ccccc1)N1CCCCN2[C@H](C1)[C@H](c1ccc(-c3ccccc3)cc1)[C@@H]2CO	T cruzi growth-1 118 (no result: IDH1 R132H inh) | T cruzi growth-2 105 | T cruzi growth-3 inactive | NIH3T3 tox inactive | 3T3 cytotox 2 104
Cc1c(Cl)cccc1NC(=O)CSc1nnc(-c2ccc([N+](=O)[O-])cc2)n1C	none (no result: GASC1 inh, T cruzi growth-1)
CC(C)C#Cc1ccc2c(c1)O[C@@H](CN(C)C(=O)c1ccncc1)[C@@H](C)CN([C@H](C)CO)S2(=O)=O	T cruzi growth-1 107 | T cruzi growth-2 102 | T cruzi growth-3 inconclusive | NIH3T3 tox inactive | 3T3 cytotox 2 42
C[C@@H]1CN([C@@H](C)CO)C(=O)c2cc(NS(C)(=O)=O)ccc2O[C@@H](C)CCCCO[C@H]1CN(C)S(=O)(=O)c1ccc(Cl)cc1	none (no result: IDH1 R132H inh)
C[C@H](CO)N1C[C@H](C)[C@H](CN(C)S(C)(=O)=O)Oc2ncc(C#Cc3cccc(F)c3)cc2C1=O	none (no result: IDH1 R132H inh, T cruzi growth-1)
COCC(=O)Nc1ccc2c(c1)[C@@H]1C[C@@H](CC(=O)NCc3ccccn3)O[C@H](CO)[C@@H]1O2	none
CCCC(=O)Nc1ccc2c(c1)C(=O)N(C)C[C@H](OC)[C@H](C)CN(C)[C@@H](C)CO2	none

Compound activity as filed in PubChem BioAssay.
